{"source": "ChEMBL document CHEMBL1128301", "about": "“Cephalosporin derivatives of doxorubicin as prodrugs for activation by monoclonal antibody-beta-lactamase conjugates” (J Med Chem, 1995)", "proteins": {"B1": {"name": "Beta-lactamase TEM (Escherichia coli), P62593 (protein)", "chain": "MSIQHFRVALIPFFAAFCLPVFAHPETLVKVKDAEDQLGARVGYIELDLNSGKILESFRPEERFPMMSTFKVLLCGAVLSRVDAGQEQLGRRIHYSQNDLVEYSPVTEKHLTDGMTVRELCSAAITMSDNTAANLLLTTIGGPKELTAFLHNMGDHVTRLDRWEPELNEAIPNDERDTTMPAAMATTLRKLLTGELLTLASRQQLIDWMEADKVAGPLLRSALPAGWFIADKSGAGERGSRGIIAALGPDGKPSRIVVIYTTGSQATMDERNRQIAEIGASLIKHW"}, "B2": {"name": "Beta-lactamase (Enterobacter cloacae), P05364 (protein)", "chain": "MMRKSLCCALLLGISCSALATPVSEKQLAEVVANTITPLMKAQSVPGMAVAVIYQGKPHYYTFGKADIAANKPVTPQTLFELGSISKTFTGVLGGDAIARGEISLDDAVTRYWPQLTGKQWQGIRMLDLATYTAGGLPLQVPDEVTDNASLLRFYQNWQPQWKPGTTRLYANASIGLFGALAVKPSGMPYEQAMTTRVLKPLKLDHTWINVPKAEEAHYAWGYRDGKAVRVSPGMLDAQAYGVKTNVQDMANWVMANMAPENVADASLKQGIALAQSRYWRIGSMYQGLGWEMLNWPVEANTVVEGSDSKVALAPLPVAEVNPPAPPVKASWVHKTGSTGGFGSYVAFIPEKQIGIVMLANTSYPNPARVEAAYHILEALQ"}, "B3": {"name": "Metallo-beta-lactamase type 2 (Bacillus cereus), P14488 (protein)", "chain": "MKNTLLKLGVCVSLLGITPFVSTISSVQAERTVEHKVIKNETGTISISQLNKNVWVHTELGYFSGEAVPSNGLVLNTSKGLVLVDSSWDDKLTKELIEMVEKKFKKRVTDVIITHAHADRIGGMKTLKERGIKAHSTALTAELAKKNGYEEPLGDLQSVTNLKFGNMKVETFYPGKGHTEDNIVVWLPQYQILAGGCLVKSASSKDLGNVADAYVNEWSTSIENVLKRYGNINLVVPGHGEVGDRGLLLHTLDLLK"}}, "key": {"[1]": {"substrate": "COc1cccc2c1C(=O)c1c(O)c3c(c(O)c1C2=O)C[C@@](O)(C(=O)CO)C[C@@H]3OC1CC(NC(=O)OCC2=C(C(=O)O)N3C(=O)[C@@H](NC(=O)CCCC(=O)O)[C@H]3SC2)C(O)C(C)O1", "assay": "The kinetic constant(Km) value as spectrophotometrically by using Escherichia coli TEM-1 beta-lactamase (ECbL) enzyme as catalyst", "procedure,_shortened": "(§1)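 Spectrophotometric hydrolysis at 23 °C in PBS with 12.5 μg/mL BSA. EClbL was used at 0.1 μg/mL; BCbL and ECbL at 1.0 μg/mL. […] Initial velocities were linear over 1 min.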"}, "[2]": {"substrate": "COc1cccc2c1C(=O)c1c(O)c3c(c(O)c1C2=O)C[C@@](O)(C(=O)CO)C[C@@H]3OC1CC(NC(=O)OCC2=C(C(=O)O)N3C(=O)[C@@H](NC(=O)CCCC(=O)O)[C@H]3SC2)C(O)C(C)O1", "assay": "The kinetic constant(Km) value as spectrophotometrically by using Enterobacter cloacae P99 beta-lactamase (ECIbL) enzyme as catalyst", "procedure,_shortened": "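Initial-velocity kinetics at 23 °C in PBS with 12.5 μg/mL bovine serum albumin. […] Hydrolysis followed by absorbance change at 230 nm or 260 nm, linear over 1 min. Km from direct linear plots, mean of at least three independent experiments.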"}, "[3]": {"substrate": "COc1cccc2c1C(=O)c1c(O)c3c(c(O)c1C2=O)C[C@@](O)(C(=O)CO)C[C@@H]3OC1CC(NC(=O)OCC2=C(C(=O)O)N3C(=O)[C@@H](NC(=O)CCCC(=O)O)[C@H]3SC2)C(O)C(C)O1", "assay": "The kinetic constant(Km) value as spectrophotometrically by using Bacillus cereus beta-lactamase (BCbL) enzyme as catalyst", "procedure,_shortened": "as §1"}}, "data": [{"protein": "B1", "values": [{"measurement": "Km", "setting": "[1]", "value": 73, "unit": "µM"}]}, {"protein": "B2", "values": [{"measurement": "Km", "setting": "[2]", "value": 83, "unit": "µM"}]}, {"protein": "B3", "values": [{"measurement": "Km", "setting": "[3]", "value": 56, "unit": "µM"}]}]}
